An excerpt weighted towards active compounds, which were near 29% of everything screened.
CYP2C19 inhib: blocks human cytochrome P450 2C19; P33261; CYP2C19 Supersomes, luciferin-H EGE luminescence, 30 min; inhibition, % at 5 µM; 96,000 tested, 21% active;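 active = CYP2C19 inhibition above a set limit at 5 µM in the primary screen, cut at about 50% in these data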;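 also: plate controls were negative control wells for no effect and 2.5 mM tranylcypromine positive control for full effect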
Ecoli WT expand: blocks growth of wild type E. coli BW25113; OD600 absorbance; growth inhibition, % at 100 µM; 98,000 tested, 0.15% active;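 active = growth inhibition above about 50% at one test dose, limit read from the data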;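 also: growth measured after 20 h incubation at 37 °C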
CYP2C19 act: activators of human cytochrome P450 2C19; P33261; recombinant CYP2C19, luciferin-H EGE luminescence; hits give high values; 0 = fully inhibited enzyme, 1 = untreated enzyme; activation factor at 5 µM; 96,000 tested, under 10 active; AID 1025;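 active = activation factor of at least 2 at 5 µM in the primary screen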;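 also: 0 = wells with 2.5 mM tranylcypromine and 1 = vehicle-only wells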
CYP2C9 inhib: inhibitors of human CYP2C9; CYP2C9 Supersomes, luciferin-H conversion, luminescence; inhibition, % at 5 µM; P11712; 96,000 tested, 20% active;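 active = blocking of liver enzyme CYP2C9 beyond about 50% at 5 µM, limit read from the data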
Target sequence (P11712 whole entry, looked up): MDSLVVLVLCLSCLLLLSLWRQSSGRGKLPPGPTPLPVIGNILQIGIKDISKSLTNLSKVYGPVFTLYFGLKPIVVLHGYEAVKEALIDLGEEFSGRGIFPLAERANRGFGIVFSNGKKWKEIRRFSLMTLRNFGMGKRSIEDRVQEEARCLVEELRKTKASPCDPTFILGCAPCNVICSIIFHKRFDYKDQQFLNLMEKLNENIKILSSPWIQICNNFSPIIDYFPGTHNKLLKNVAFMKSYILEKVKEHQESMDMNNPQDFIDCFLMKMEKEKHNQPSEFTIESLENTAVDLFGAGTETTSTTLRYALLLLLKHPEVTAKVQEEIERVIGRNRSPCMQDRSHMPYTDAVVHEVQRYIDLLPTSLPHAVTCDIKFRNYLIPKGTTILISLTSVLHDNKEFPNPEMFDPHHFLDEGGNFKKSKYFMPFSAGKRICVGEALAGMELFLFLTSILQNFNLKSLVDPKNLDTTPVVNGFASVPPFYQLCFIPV
Ecoli tolC: E. coli tolC mutant growth inhibition; growth inhibition, % at 10 µM (by protocol); AID 573; E. coli BW25113 tolC mutant growth, OD615; 65,000 tested, 2.2% active;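 active = growth inhibition at or above a cutoff equal to the mean over every tested compound plus 3 SD, cut at about 60% in these data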;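 also: growth measured after 20 h incubation at 37 °C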
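Material: E. coli BW25113 ΔtolC::kan, tolC deletion mutant strain. Measure: percent growth inhibition. Schedule: 37 °C, 20 h exposure. Doses: single-point testing at 10 µM. Signal: A615 absorbance measurement. Buffer or medium: kanamycin-containing LB broth (50 µg/mL).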
CYP2C9 act: CYP2C9 (human) activation; 96,000 tested, 1.4% active; activation factor at 5 µM; AID 1024; P11712; recombinant CYP2C9, luciferin-H conversion, luminescence; hits give high values; factor 1 = untreated enzyme, 0 = blocked;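 active = activation factor of 2 or more for CYP2C9 at a 5 µM dose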;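 also: 0 = sulfaphenazole-blocked wells and 1 = vehicle-only wells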
* hit, by the source's call.

For Cc1ccc(CSc2nc3c(c(=O)[nH]2)CCC3)cc1 the results were CYP2C19 inhib 11.9, Ecoli WT expand -13.0, CYP2C19 act 0.9, CYP2C9 inhib 56.1*, Ecoli tolC 8.2 and CYP2C9 act 0.4.
For O=C(NCCCN1CCN(c2ccccc2F)CC1)C1CCC(=O)N1C1CCCC1 (stereo unspecified) the results were Ecoli tolC -14.7.
COc1cc(OC)cc(C(=O)N2CCN=C2SCc2cccnc2)c1 was read as CYP2C19 inhib 99.5*, Ecoli WT expand -3.0, CYP2C19 act 0, CYP2C9 inhib 90.5*, Ecoli tolC -2.0 and CYP2C9 act 0.1.
CCOc1ccccc1-c1nc(-c2ccc(NC(=O)Cc3ccc(OC)cc3)cc2)no1 was read as CYP2C19 inhib 55.8*, Ecoli WT expand -7.0, CYP2C19 act 0.4, CYP2C9 inhib -90.3, Ecoli tolC -7.9 and CYP2C9 act 1.9.
For CCOC(=O)CSc1ccc2nnc(-c3ccccc3)n2n1 the results were CYP2C19 inhib -2.0, Ecoli WT expand 3.0, CYP2C19 act 1, CYP2C9 inhib 24.0, Ecoli tolC -2.0 and CYP2C9 act 0.8.
Screening CCc1ccc2oc(-c3cc(N)ccc3Cl)nc2c1 returned CYP2C19 inhib 53.0*, Ecoli WT expand -1.0, CYP2C19 act 0.5, CYP2C9 inhib 26.4, Ecoli tolC 59.7 and CYP2C9 act 0.7.
`COc1cccc(Nc2nc(NCCO)c3ccccc3n2)c1` gave CYP2C19 inhib 51.2*, Ecoli WT expand 41.0, CYP2C19 act 0.5, CYP2C9 inhib 48.0 and CYP2C9 act 0.5.
`COc1ccc(OC)c(NS(=O)(=O)c2ccc(NC(=O)C3COc4ccccc4O3)cc2)c1` (stereo unspecified) gave CYP2C19 inhib 57.1*, Ecoli WT expand -15.0, CYP2C19 act 0.4, CYP2C9 inhib 11.0, Ecoli tolC 18.0 and CYP2C9 act 0.9.
C=CCSC1=C(C#N)C(c2ccccc2Cl)CC(=O)N1 (stereo unspecified) was read as CYP2C19 inhib 73.0*, Ecoli WT expand -2.0, CYP2C19 act 0.3, CYP2C9 inhib 49.8, Ecoli tolC 7.5 and CYP2C9 act 0.5.
COc1ccc(N2CCN(C(CNC(=O)c3cccc(Cl)c3)c3cccnc3)CC2)cc1 (stereo unspecified) was read as CYP2C19 inhib 33.8, Ecoli WT expand -6.0, CYP2C19 act 0.7, CYP2C9 inhib 55.5*, Ecoli tolC -2.4 and CYP2C9 act 0.4.
For c1ccc2[nH]c(SN3CCOCC3)nc2c1 the results were CYP2C19 inhib -16.6, Ecoli WT expand 4.0, CYP2C19 act 1.2, CYP2C9 inhib -11.5, Ecoli tolC -25.5 and CYP2C9 act 1.1.
Screening COC(=O)C1CCN(C(=O)COc2cc3sc(C)nc3c3sccc23)CC1 returned CYP2C19 inhib 21.9, Ecoli WT expand 0.0, CYP2C19 act 0.8, CYP2C9 inhib -11.1, Ecoli tolC 13.8 and CYP2C9 act 1.1.
`CC1Cc2ccccc2N1C(=O)COC(=O)Cn1nnc(-c2ccccc2)n1` (stereo unspecified) gave CYP2C19 inhib 64.9*, Ecoli WT expand 8.0, CYP2C19 act 0.4, CYP2C9 inhib 87.6*, Ecoli tolC 7.1 and CYP2C9 act 0.1.
`C=CCc1cc(/C=N/NC(=O)CSc2nnc(CCCc3ccc(OC)cc3)o2)cc(OC)c1O` gave CYP2C19 inhib 89.2*, Ecoli WT expand -4.0, CYP2C19 act 0.1, CYP2C9 inhib 80.1* and CYP2C9 act 0.2.
O=c1c(Cc2ccc(F)cc2)c(O)ccn1Cc1ccc(Cl)cc1Cl was read as CYP2C19 inhib 3.9, Ecoli WT expand -7.0, CYP2C19 act 1, CYP2C9 inhib -6.8 and CYP2C9 act 1.1.
CC(C)C(=O)Nc1ccc(NC(=O)c2cccnc2)cn1 was read as CYP2C19 inhib 18.3, Ecoli WT expand 4.0, CYP2C19 act 0.8, CYP2C9 inhib -23.1 and CYP2C9 act 1.2.
`COCC(=O)Nc1cc(OC)ccc1OC` gave CYP2C19 inhib 5.7, Ecoli WT expand 3.0, CYP2C19 act 0.9, CYP2C9 inhib -21.1, Ecoli tolC -10.4 and CYP2C9 act 1.2.
`c1ccc(-c2nnc(OCCN3CCOCC3)c3ccccc23)cc1` gave CYP2C19 inhib 37.8, Ecoli WT expand 2.0, CYP2C19 act 0.6, CYP2C9 inhib -9.2, Ecoli tolC 20.0 and CYP2C9 act 1.1.
CCOC(=O)c1c(NC(=O)CSc2nnnn2C)sc(CC)c1C was read as CYP2C19 inhib 83.2*, Ecoli WT expand 6.0, CYP2C19 act 0.2, CYP2C9 inhib 47.8, Ecoli tolC 18.0 and CYP2C9 act 0.5.
For CC(=O)O/N=C(/C)c1ncc(C(F)(F)F)cc1N1CCOCC1 the results were CYP2C19 inhib 7.6, Ecoli WT expand 2.0, CYP2C19 act 0.9, CYP2C9 inhib 14.7 and CYP2C9 act 0.9.
COCCN(C(=O)CCCC(=O)Nc1ccccn1)C(C(=O)NC1CCCCC1)c1ccc(C)cc1 (stereo unspecified) was read as CYP2C19 inhib 64.1*, Ecoli WT expand -3.0, CYP2C19 act 0.4, CYP2C9 inhib 56.3*, Ecoli tolC 1.3 and CYP2C9 act 0.4.
For CC(C)(C)OC(=O)Cn1c(=O)cnc2ccccc21 the results were CYP2C19 inhib 34.3, Ecoli WT expand -1.0, CYP2C19 act 0.7, CYP2C9 inhib -9.7 and CYP2C9 act 1.1.
Cc1ccc(-c2nnc(SCC(=O)N3CC(C)CC(C)C3)o2)cc1C (stereo unspecified) was read as Ecoli WT expand -8.0 and Ecoli tolC 97.0*.
`O=c1cc(CSc2nnnn2-c2ccccc2)nc2scc(-c3ccccc3)n12` gave CYP2C19 inhib 38.1, Ecoli WT expand -6.0, CYP2C19 act 0.6, CYP2C9 inhib 44.8, Ecoli tolC 0.3 and CYP2C9 act 0.6.
`COc1ccc(CC(=O)Nc2nnc(SCc3ccccc3)s2)cc1S(=O)(=O)N1CCOCC1` gave CYP2C19 inhib 90.7*, Ecoli WT expand 8.0, CYP2C19 act 0.1, CYP2C9 inhib 90.4* and CYP2C9 act 0.1.
CCOC(=O)c1nnn(-c2nonc2-n2cccc2)c1CN1CCC(C)CC1 was read as CYP2C19 inhib -8.1, Ecoli WT expand 4.0, CYP2C19 act 1.1, CYP2C9 inhib 10.2, Ecoli tolC 70.1* and CYP2C9 act 0.9.
Screening COC(=O)c1cc2ccsc2n1CC(=O)Nc1ccc(N(C)C)cc1 returned CYP2C19 inhib 53.0*, Ecoli WT expand -4.0, CYP2C19 act 0.5, CYP2C9 inhib 21.9, Ecoli tolC 12.0 and CYP2C9 act 0.8.
CCCCC1=NN2C(=N)CC(=O)N=C2S1 was read as CYP2C19 inhib 8.8, Ecoli WT expand 0.0, CYP2C19 act 0.9, CYP2C9 inhib 11.6 and CYP2C9 act 0.9.
